# Measured values from ChEMBL document CHEMBL4257471, “Orthoester functionalized N-guanidino derivatives of 1,5-dideoxy-1,5-imino-d-xylitol as pH-responsive inhibitors of β-glucocerebrosidase” (Medchemcomm, 2017).
# Numbering of substitutions follows the chain as printed. Calls of active or inactive are those of the source. No cut-off for these calls is given here.
# Experiments:
# [1] = Inhibition of Penicillium decumbens naringinase pre-incubated for 5 mins followed by p-nitrophenyl-beta-D-glucopyranoside substrate addition and measured after 30 mins by spectrophotometric assay
# In short: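 Enzyme at 0.06 U mL⁻¹; substrate p-nitrophenyl-β-D-glucopyranoside at 0.7 mM final in 100 mM sodium acetate buffer, pH 5.0. IC50 values in μM, averaged from triple independent duplicate runs.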
# [2] = target: T1, Lysosomal acid glucosylceramidase (Homo sapiens, UniProt P04062); assay: Inhibition of recombinant human GBA pre-incubated for 30 mins followed by 4-methylumbelliferyl-beta-D-glucopyranoside substrate addition and measured after 10 mins using compound incubated at pH 7 buffer for 24 hrs prior to test by fluorescence assay
# T1 sequence (P04062 whole entry): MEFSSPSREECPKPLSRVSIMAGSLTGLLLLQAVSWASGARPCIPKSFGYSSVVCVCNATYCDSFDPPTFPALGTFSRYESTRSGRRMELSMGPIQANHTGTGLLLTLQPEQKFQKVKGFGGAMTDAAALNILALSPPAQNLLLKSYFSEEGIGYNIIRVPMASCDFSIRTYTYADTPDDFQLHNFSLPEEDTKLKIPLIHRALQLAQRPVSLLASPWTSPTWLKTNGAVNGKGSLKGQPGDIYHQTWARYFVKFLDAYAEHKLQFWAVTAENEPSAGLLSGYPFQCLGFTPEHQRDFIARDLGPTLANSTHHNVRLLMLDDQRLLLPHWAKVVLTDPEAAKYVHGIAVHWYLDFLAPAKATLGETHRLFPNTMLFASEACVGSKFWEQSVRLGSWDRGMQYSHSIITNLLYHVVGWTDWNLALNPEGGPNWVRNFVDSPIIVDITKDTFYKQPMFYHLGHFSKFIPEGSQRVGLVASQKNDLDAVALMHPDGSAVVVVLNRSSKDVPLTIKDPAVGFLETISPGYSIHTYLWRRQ
# [3] = Drug degradation in aqueous solution at room temperature after 6 days; assay type: physicochemical; conditions: read-out: Drug degradation
# [4] = Inhibition of yeast alpha-glucosidase pre-incubated for 5 mins followed by p-nitrophenyl-alpha-D-glucopyranoside substrate addition and measured after 30 mins by spectrophotometric assay; parameters: species or system Saccharomyces cerevisiae
# In short: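 Enzyme at 0.05 U mL⁻¹; p-nitrophenyl-α-D-glucopyranoside substrate at 0.7 mM final in 100 mM sodium phosphate, pH 7.2. IC50 values in μM averaged from triple independent duplicate analysis.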
# Alpha-galactosidase = Alpha-galactosidase (Coffea arabica, UniProt Q42656); assay: Inhibition of green coffee beans alpha-galactosidase pre-incubated for 5 mins followed by p-nitrophenyl-alpha-D-galactopyranoside substrate addition and measured after 30 mins by spectrophotometric assay
# Chain of Alpha-galactosidase (Q42656 whole entry): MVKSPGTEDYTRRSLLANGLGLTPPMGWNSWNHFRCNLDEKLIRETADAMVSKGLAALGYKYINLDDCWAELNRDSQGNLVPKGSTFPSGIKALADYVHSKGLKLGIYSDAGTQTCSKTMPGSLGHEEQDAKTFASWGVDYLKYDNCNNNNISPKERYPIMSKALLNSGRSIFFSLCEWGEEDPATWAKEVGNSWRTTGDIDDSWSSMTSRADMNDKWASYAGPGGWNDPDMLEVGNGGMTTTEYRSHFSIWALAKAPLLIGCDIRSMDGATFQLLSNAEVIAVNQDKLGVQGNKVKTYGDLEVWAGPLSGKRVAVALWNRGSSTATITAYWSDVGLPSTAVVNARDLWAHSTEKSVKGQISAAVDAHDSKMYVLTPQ
# In short: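 Enzyme at 0.05 U mL⁻¹ with p-nitrophenyl-α-D-galactopyranoside, 0.7 mM final, in sodium phosphate buffer (100 mM, pH 6.8). IC50 values in μM are averages of triple independent duplicate runs.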
# [5] = target: T1, Lysosomal acid glucosylceramidase; assay: Inhibition of recombinant human GBA pre-incubated for 30 mins followed by 4-methylumbelliferyl-beta-D-glucopyranoside substrate addition and measured after 10 mins using compound incubated at pH 5.2 for 24 hrs prior to test by fluorescence assay
# Beta-galactosidase = target: T2, Beta-galactosidase (Bos taurus, UniProt Q58D55); assay: Inhibition of bovine liver beta-galactosidase pre-incubated for 5 mins followed by p-nitrophenyl-beta-D-galactopyranoside substrate addition and measured after 30 mins by spectrophotometric assay
# T2 sequence (Q58D55 whole entry): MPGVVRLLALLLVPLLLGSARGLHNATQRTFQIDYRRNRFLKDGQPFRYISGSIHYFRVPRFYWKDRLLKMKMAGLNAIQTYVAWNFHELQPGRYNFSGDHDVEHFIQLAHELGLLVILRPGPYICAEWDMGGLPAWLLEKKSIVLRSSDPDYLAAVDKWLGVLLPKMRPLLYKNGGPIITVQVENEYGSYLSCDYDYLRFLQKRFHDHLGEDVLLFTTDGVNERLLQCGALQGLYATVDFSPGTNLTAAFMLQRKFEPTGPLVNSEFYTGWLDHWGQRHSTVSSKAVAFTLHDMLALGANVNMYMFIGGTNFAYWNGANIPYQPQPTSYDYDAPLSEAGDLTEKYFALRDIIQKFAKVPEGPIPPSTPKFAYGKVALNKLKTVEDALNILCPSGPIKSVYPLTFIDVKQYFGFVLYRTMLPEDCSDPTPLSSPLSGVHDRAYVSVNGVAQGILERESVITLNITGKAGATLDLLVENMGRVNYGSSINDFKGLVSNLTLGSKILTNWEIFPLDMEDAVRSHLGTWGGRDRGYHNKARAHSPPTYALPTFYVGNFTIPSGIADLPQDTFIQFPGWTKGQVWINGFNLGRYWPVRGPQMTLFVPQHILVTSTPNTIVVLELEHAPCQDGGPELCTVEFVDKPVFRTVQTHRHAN
# In short: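 Enzyme at 0.05 U mL⁻¹; p-nitrophenyl-β-D-galactopyranoside substrate, 0.7 mM final, in 100 mM sodium phosphate buffer, pH 7.2. IC50 values in μM from triple independent duplicate analysis.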
# [6] = tested on: T3, Lysosomal acid glucosylceramidase (Homo sapiens), P04062 [N409S]; assay: Chaperone activity at GBA N370S mutant in Gaucher disease patient-derived fibroblasts assessed as restoration of enzyme activity at 1 to 10000 nM after 4 days by 4-methylumbelliferyl-beta-D-glucopyranoside substrate based fluorescence assay
# T3 sequence (whole entry): T1 sequence (P04062 whole entry) with N409S
# Galactocerebrosidase = target: T4, Galactocerebrosidase (Homo sapiens, UniProt P54803); assay: Inhibition of recombinant human GALC at pH 5.2 pre-incubated for 10 mins followed by 4-methylumbelliferyl-beta-D-galactopyranoside substrate addition and measured after 20 mins by fluorescence assay
# T4 sequence (P54803 whole entry): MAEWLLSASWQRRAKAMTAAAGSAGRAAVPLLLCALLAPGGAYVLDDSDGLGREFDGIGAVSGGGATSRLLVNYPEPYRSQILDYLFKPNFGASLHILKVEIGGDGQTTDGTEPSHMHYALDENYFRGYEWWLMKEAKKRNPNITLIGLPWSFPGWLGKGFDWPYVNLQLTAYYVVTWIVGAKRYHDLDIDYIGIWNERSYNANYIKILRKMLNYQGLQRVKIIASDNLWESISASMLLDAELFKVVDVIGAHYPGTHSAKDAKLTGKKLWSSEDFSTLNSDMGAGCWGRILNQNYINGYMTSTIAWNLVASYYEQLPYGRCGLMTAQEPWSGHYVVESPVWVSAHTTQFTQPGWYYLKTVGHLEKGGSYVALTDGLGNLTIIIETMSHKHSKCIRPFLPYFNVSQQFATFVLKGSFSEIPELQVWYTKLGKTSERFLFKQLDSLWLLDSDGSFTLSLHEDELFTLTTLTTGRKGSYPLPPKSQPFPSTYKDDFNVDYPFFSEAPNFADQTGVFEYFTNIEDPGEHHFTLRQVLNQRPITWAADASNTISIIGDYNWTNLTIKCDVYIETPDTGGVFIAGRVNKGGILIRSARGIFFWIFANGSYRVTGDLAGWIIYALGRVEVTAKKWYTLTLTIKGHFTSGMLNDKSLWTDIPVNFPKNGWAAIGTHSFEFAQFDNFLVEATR
# In short: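 Human recombinant enzyme assayed with 4-methylumbelliferyl-β-D-galactopyranoside substrate. IC50 values in μM, averaged from triple independent duplicate analysis.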
# [7] = Inhibition of almond beta-glucosidase pre-incubated for 5 mins followed by p-nitrophenyl-beta-D-glucopyranoside substrate addition and measured after 30 mins by spectrophotometric assay; parameters: species or system Prunus dulcis
# In short: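 Enzyme at 0.05 U mL⁻¹ with p-nitrophenyl-β-D-glucopyranoside, 0.7 mM final, in 100 mM sodium acetate, pH 5.0. IC50 values in μM are means of triple independent duplicate analyses.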
# [8] = tested on: T5, Lysosomal acid glucosylceramidase (Homo sapiens), P04062 [L483P]; assay: Chaperone activity at GBA L444P mutant in Gaucher disease patient-derived fibroblasts assessed as restoration of enzyme activity at 1 to 10000 nM after 4 days by 4-methylumbelliferyl-beta-D-glucopyranoside substrate based fluorescence assay
# T5 sequence (whole entry): T1 sequence (P04062 whole entry) with L483P
IC50 [1] [µM],IC50 [2] [µM],degraded at 144 h [3] [%],IC50 [4] [µM],IC50 (Alpha-galactosidase) [µM],IC50 [5] [µM],IC50 (Beta-galactosidase) [µM],Activity [6],IC50 (Galactocerebrosidase) [µM],IC50 [7] [µM],Activity [8],Structure (SMILES)
> 30,2.56,< 3,> 30,> 30,> 30,> 30,Active,> 30,19.2,–,CCCCOC1OCC(CNC(=N)N2C[C@@H](O)[C@H](O)[C@@H](O)C2)O1 (stereo partly drawn)
> 30,0.025,< 3,> 30,> 30,> 30,> 30,Active,> 30,14.6,inactive,CCCCCCCCOC1OCC(CNC(=N)N2C[C@@H](O)[C@H](O)[C@@H](O)C2)O1 (stereo partly drawn)
–,–,–,–,–,–,–,Active,–,–,–,OC[C@H]1CNC[C@@H](O)[C@@H]1O
0.085,–,–,> 30,> 30,–,> 30,–,> 30,> 30,–,CCCCCCCCCN1C[C@H](O)[C@@H](O)[C@H](O)[C@H]1CO
